Ten molecules from ChEMBL document CHEMBL1157843, “Synthesis and anticonvulsant activity of a new 6-alkoxy-[1,2,4]triazolo[4,3-b]pyridazine” (Eur J Med Chem, 2010) can be followed below.

SMILES strings stand for the structures. Calls of active or inactive are those of the source. No cut-off for these calls is given here.

What is called ED50 is the midpoint of the dose-response relation. As a reminder, the TD50 is the dose at which the toxic effect under study appears in half of the subjects. Read a high TD50 as lower toxicity.

Data set [1] has as its system Mus musculus. Nature of the data set: Neurotoxicity against mouse at 30 mg/kg, ip after 4 hrs by rotarod ataxia test. It is filed as toxicity, organism-based. Set-up: dose 30 mg/kg, route intraperitoneal. As to conditions: in vivo. Summed up: (§1)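 Phase-I rotarod ataxia screen per NIH ADD protocol. KunMing mice (18–25 g), three per dose, test agent in polyethylene glycol-400 i.p. at 30, 100 or 300 mg/kg. Neurological deficit read 30 min and 4 h after dosing; scored as animals showing toxicity/animals tested.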
For orientation: In the rotarod test animals must keep their balance on a rotating rod.

The test system of data set [2] is Mus musculus. Briefly: Protective index, ratio of TD50 for ip dosed mouse to ED50 for maximum electric stimulus-induced seizure in ip dosed mouse. Format: functional.
Data set [3] has as its system Mus musculus. Briefly: Anticonvulsant in ip dosed mouse assessed as protection against maximum electric stimulus-induced seizures. It is filed as functional. The method in brief:
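Phase-II quantitation in KunMing mice (18–25 g), vehicle polyethylene glycol-400. Groups of 10 received a range of i.p. doses until at least three points fell within 10–90% MES protection or minimal rotarod neurotoxicity. ED50, TD50 and 95% confidence intervals computed from regression by an NINDS program. PI = TD50/ED50.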

Data set [4] is described as follows: Neurotoxicity against ip dosed mouse by rotarod ataxia test. As to conditions: in vivo. Format: toxicity, organism-based.
The subject of data set [5] is Mus musculus. Nature of the data set: Neurotoxicity against mouse at 30 mg/kg, ip after 0.5 hrs by rotarod ataxia test. Format: toxicity, organism-based. The arrangement: dose 30 mg/kg, route intraperitoneal. The conditions noted are these: in vivo. Summed up: as §1
In data set [6] the test system is Mus musculus. Briefly: Anticonvulsant in mouse assessed as protection against maximum electric stimulus-induced seizures at 100 mg/kg, ip after 4 hrs. Format: functional, organism-based. Set-up: dose 100 mg/kg. The method in brief:
(§2)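 Phase-I qualitative MES screen following NIH ADD protocol. KunMing mice (18–25 g), three per dose, test agent in polyethylene glycol-400 i.p. at 30, 100 or 300 mg/kg. Protection assessed 0.5 h and 4 h after dosing; scored as animals protected/animals tested.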

Data set [7] relates to Mus musculus. Nature of the data set: Neurotoxicity against mouse at 100 mg/kg, ip after 0.5 hrs by rotarod ataxia test. As to conditions: in vivo. The arrangement: dose 100 mg/kg, route intraperitoneal. Format: toxicity, organism-based. Summed up: as §1
Data set [8] concerns Mus musculus. Nature of the data set: Neurotoxicity against mouse at 100 mg/kg, ip after 4 hrs by rotarod ataxia test. It is filed as toxicity, organism-based. Set-up: dose 100 mg/kg, route intraperitoneal. As to conditions: in vivo. The method in brief: as §1
In data set [9] the test system is Mus musculus. Nature of the data set: Anticonvulsant in mouse assessed as protection against maximum electric stimulus-induced seizures at 30 mg/kg, ip after 4 hrs. Format: functional, organism-based. Set-up: dose 30 mg/kg. The method in brief:
as §2

The test system of data set [10] is Mus musculus. Nature of the data set: Anticonvulsant in mouse assessed as protection against maximum electric stimulus-induced seizures at 100 mg/kg, ip after 0.5 hrs. Format: functional, organism-based. The arrangement: dose 100 mg/kg. Summed up:
as §2

`Clc1ccc(Oc2ccc3nncn3n2)cc1`: the Activity entry in the data set on Mus musculus [1] and in the data set with Mus musculus [5] was “Non-toxic” in each case. The PI in the data set on Mus musculus [2] was 10.7. In the data set on Mus musculus [3], the ED50 stood at 36.7 mg/kg. This molecule gave a TD50 in [4] of 394 mg/kg.

Regarding `CCCCCCCCCCOc1ccc2nncn2n1`, the outcome in the data set on Mus musculus [6] was inactive. Moreover, the ED50 in the data set with Mus musculus [3] was > 100 mg/kg. Moreover, the Activity entry in the data set with Mus musculus [7] is listed as “Toxic”; with Mus musculus [8], “Non-toxic”.

For the molecule `CCCCCCCOc1ccc2nncn2n1`, the Activity entry was “Non-toxic” in the data set on Mus musculus [1] and “Toxic” in the data set with Mus musculus [5]. In the data set with Mus musculus [2], the PI is recorded as 1.7. Besides, in the data set on Mus musculus [3], the ED50 is 42.4 mg/kg. Besides, the TD50 in data set [4] stood at 73 mg/kg. Moreover, the outcome in the data set on Mus musculus [9] was inactive.

`Cc1ccc(Oc2ccc3nncn3n2)cc1`: the outcome in the data set on Mus musculus [6] was inactive. In addition, the ED50 in the data set with Mus musculus [3] is > 100 mg/kg. The Activity result in the data set on Mus musculus [7] and in the data set with Mus musculus [8] was “Non-toxic” throughout.

Take `Fc1ccc(Oc2ccc3nncn3n2)cc1`: the Activity result with Mus musculus [1] and in the data set with Mus musculus [5] was “Non-toxic” in each case. The PI in the data set with Mus musculus [2] is 8.3. Besides, in the data set on Mus musculus [3], the ED50 worked out at 38 mg/kg. In data set [4], this molecule gave a TD50 of 317 mg/kg. In addition, in the data set with Mus musculus [9], the outcome was inactive.

Regarding `CCCCCCCCCOc1ccc2nncn2n1`, the result in the data set with Mus musculus [6] was inactive. Also, the ED50 with Mus musculus [3] is > 100 mg/kg. In addition, the Activity result with Mus musculus [7] was “Toxic”; with Mus musculus [8] it was “Non-toxic”.

As to `CCCCCOc1ccc2nncn2n1`, the Activity entry in the data set with Mus musculus [1] is listed as “Non-toxic”; with Mus musculus [5] it was “Toxic”. Besides, the PI with Mus musculus [2] is recorded as 1.79. The ED50 with Mus musculus [3] came out at 39.4 mg/kg. In data set [4], this molecule displayed a TD50 of 70.4 mg/kg. In the data set on Mus musculus [9], the outcome was inactive.

With `COc1ccccc1Oc1ccc2nncn2n1`, in the data set on Mus musculus [6], the outcome was inactive. Moreover, the ED50 with Mus musculus [3] was > 100 mg/kg. Besides, the Activity result with Mus musculus [7] and in the data set on Mus musculus [8] was “Non-toxic” throughout.

Regarding `Brc1ccc(Oc2ccc3nncn3n2)cc1`, the PI with Mus musculus [2] is given as 6.7. In the data set on Mus musculus [6], the outcome was inactive. Besides, the median effective dose (ED50) with Mus musculus [3] turned out to be 49.1 mg/kg. In addition, in data set [4], the TD50 is 329 mg/kg. In addition, the outcome with Mus musculus [10] was Active. For the same molecule, the Activity entry in the data set on Mus musculus [7] and in the data set with Mus musculus [8] was “Non-toxic” in each case.

In the case of `CCCCCCOc1ccc2nncn2n1`, the Activity result in the data set on Mus musculus [1] is reported as “Non-toxic”; in the data set with Mus musculus [5] it was “Toxic”. Moreover, in the data set on Mus musculus [2], the PI turned out to be 1.8. Also, in the data set on Mus musculus [3], the median effective dose (ED50) is 32.9 mg/kg. For the same molecule, the TD50 in data set [4] turned out to be 60.8 mg/kg. Besides, the result in the data set with Mus musculus [9] was inactive.
